# Published values from different studies.
# Compare with care: the assays were run in different laboratories.
# PBRM1 bromodomain: Protein polybromo-1, bromodomain (PBRM1, Homo sapiens, UniProt Q86U86)
# BRD2 BD2: Bromodomain-containing protein 2, BD2 (BRD2, Homo sapiens, UniProt P25440)
# PBRM1 BD2: Protein polybromo-1, BD2 (PBRM1, Homo sapiens, UniProt Q86U86)
Compound,target,test,test system,conditions,measurement,value
CCC(/C=C1\CCn2c1nc(=O)c1ccc(O)cc12)CC,PBRM1 bromodomain,"thermal stability, DSF",,100 µM,ΔTm,-0.42 °C
Cc1cnc(Nc2ccc(OCCN3CCCC3)cc2)nc1Nc1cccc(S(=O)(=O)NC(C)(C)C)c1,PBRM1 bromodomain,"thermal stability, DSF",,10 µM,ΔTm,0.08 °C
CN(C)C1CCN(CC#Cc2nn(C3CCCC3)c3nc(NCc4ccccc4)ncc23)C1 (centres unmarked),"Insulin receptor (INSR, Homo sapiens, UniProt P06213)","enzyme activity, inhibitor, FRET",,10 µM,inhibition,31%
Nc1ncnc2occ(-c3ccc(NC(=O)Nc4cc(C(F)(F)F)ccc4F)cc3)c12,"Receptor tyrosine-protein kinase erbB-3 (ERBB3, Homo sapiens, UniProt P21860)","cell-free assay, inhibitor",,20 µM,remaining signal,73%
Cc1cnc(NC2CCOCC2)nc1-n1cnc(C(=O)NC(CN)c2cc(F)cc(Cl)c2)c1 (centres unmarked),"Tyrosine-protein kinase ABL1 (Abl1, Mus musculus, UniProt P00520)","enzyme activity, inhibitor, radiometric",,1 µM,remaining activity,99%
CCC(/C=C1\CCn2c1nc(=O)c1c(Cl)c(Cl)ccc12)CC,PBRM1 bromodomain,"thermal stability, DSF",,100 µM,ΔTm,2.23 °C
Cc1ccc(C(=O)Nc2ccc(CN3CCN(C)CC3)c(C(F)(F)F)c2)cc1C#Cc1cnc2cccnn12,"Casein kinase I isoform alpha-like (CSNK1A1L, Homo sapiens, UniProt Q8N752)",enzyme activity,,23.5 nM,remaining activity,100%
Oc1ccc(-c2nc(-c3ccncc3)c(-c3ccc(F)cc3)[nH]2)cc1,BRD2 BD2,"thermal stability, DSF",,10 µM,ΔTm,0.66 °C
Cc1cc2c(cc1N1C(=O)c3cccc4c(Cl)ccc(c34)C1=O)n(C)c(=O)n2C,BRD2 BD2,"thermal stability, DSF",,10 µM,ΔTm,0.4 °C
CN(C)/C=C1\CCCn2c1nc(=O)c1c(Cl)cccc12,PBRM1 BD2,"thermal stability, DSF",,100 µM,ΔTm,1.44 °C
CCCOc1ccc(OC)c(F)c1C(=O)c1ccc(C(=O)N[C@@H]2CNC[C@H]2NC(=O)c2ccc3[nH]ncc3c2)cc1,"Serine/threonine-protein kinase N2 (PKN2, Homo sapiens, UniProt Q16513)","enzyme activity, inhibitor",,0.5 µM,remaining activity,14%
CCC1=C[C@@H]2CN(C1)Cc1c([nH]c3ccccc13)[C@@](C(=O)OC)(c1cc3c(cc1OC)N(C)[C@H]1[C@@](O)(C(=O)OC)[C@H](OC(C)=O)[C@]4(CC)C=CCN5CC[C@]31[C@@H]54)C2,"Organic cation/carnitine transporter 2 (SLC22A5, Homo sapiens, UniProt O76082)","transporter uptake, inhibitor",HEK293,100 µM,remaining activity,15.3%
O=C(O)c1cccc(NC(c2ccccc2)c2ccc3ccccc3c2O)c1 (centres unmarked),"CAAX prenyl protease 2 (Homo sapiens, UniProt Q9Y256)","enzyme activity, inhibitor",,10 µM,remaining activity,< 40%
CCC(/C=C1\CCCn2c1nc(=O)c1c(Cl)cccc12)CC,PBRM1 bromodomain,"thermal stability, DSF",,100 µM,ΔTm,5.82 °C
COc1cc(NC(C)=O)c(Cl)cc1C(=O)Nc1nccs1,"Muscarinic acetylcholine receptor M1 (CHRM1, Homo sapiens, UniProt P11229)",cell-free assay,,10 µM,inhibition,2.6%
CC(C)(C)C/C=C1\CCn2c1nc(=O)c1c(Cl)cccc12,PBRM1 BD2,"thermal stability, DSF",,100 µM,ΔTm,4.96 °C
C[S+]([O-])c1ccc(-c2nc(-c3ccncc3)c(-c3ccc(F)cc3)[nH]2)cc1 (centres unmarked),PBRM1 BD2,"thermal stability, DSF",,10 µM,ΔTm,0.4 °C
